biological target: T1, Toll-like receptor 4 (Mus musculus) (UniProt Q9QUK6); test: Agonist activity at TLR4 in C57BL/6 mouse primary BMDC assessed as induction of IL-6 release at 5 uM after 18 hrs by ELISA relative to N-cyclohexyl-2-(5-methyl-4-oxo-3-phenyl-4,5-dihydro-3H-pyrimido[5,4-b]indol-2-ylthio)acetamide; conditions: not given
T1 sequence (whole entry): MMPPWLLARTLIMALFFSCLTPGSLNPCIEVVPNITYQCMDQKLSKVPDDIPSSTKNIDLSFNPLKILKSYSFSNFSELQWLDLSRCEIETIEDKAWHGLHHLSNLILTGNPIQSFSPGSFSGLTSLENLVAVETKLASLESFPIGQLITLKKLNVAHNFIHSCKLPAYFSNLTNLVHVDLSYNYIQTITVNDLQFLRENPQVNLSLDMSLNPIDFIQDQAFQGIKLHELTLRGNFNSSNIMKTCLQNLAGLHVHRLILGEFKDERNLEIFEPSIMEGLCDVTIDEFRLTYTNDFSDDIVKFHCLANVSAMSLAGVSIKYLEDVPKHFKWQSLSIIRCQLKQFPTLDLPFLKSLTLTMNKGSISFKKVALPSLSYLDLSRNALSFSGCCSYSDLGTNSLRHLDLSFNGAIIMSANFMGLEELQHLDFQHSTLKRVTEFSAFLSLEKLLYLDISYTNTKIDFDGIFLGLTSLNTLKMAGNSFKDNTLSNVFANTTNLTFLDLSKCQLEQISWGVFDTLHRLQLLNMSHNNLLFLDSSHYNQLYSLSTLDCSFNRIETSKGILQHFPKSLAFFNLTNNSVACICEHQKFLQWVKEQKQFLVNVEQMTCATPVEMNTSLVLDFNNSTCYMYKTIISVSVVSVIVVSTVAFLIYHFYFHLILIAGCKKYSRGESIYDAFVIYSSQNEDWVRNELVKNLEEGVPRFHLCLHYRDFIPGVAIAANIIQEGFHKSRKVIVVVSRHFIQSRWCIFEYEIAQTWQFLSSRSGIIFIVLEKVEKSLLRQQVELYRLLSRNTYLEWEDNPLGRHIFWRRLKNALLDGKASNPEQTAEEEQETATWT

In order of rising Activity:
1. Cn1c2ccccc2c2nc(OCC(=O)NC3CCCCC3)n(-c3ccccc3)c(=O)c21  0%
2. O=c1c2[nH]c3ccccc3c2nc(SCCCC2CCCCC2)n1-c1ccccc1  0%
3. Cn1c2ccc(-c3ccc(-c4ccccc4)cc3)cc2c2nc(SCC(=O)NC3CCCCC3)n(-c3ccccc3)c(=O)c21  0%
4. Cn1c2cc(C#N)ccc2c2nc(SCC(=O)NC3CCCCC3)n(-c3ccccc3)c(=O)c21  3%
5. Cn1c2ccc(C#N)cc2c2nc(SCC(=O)NC3CCCCC3)n(-c3ccccc3)c(=O)c21  45%
6. Cc1c(C)n(C)c2c(=O)n(-c3ccccc3)c(SCC(=O)NC3CCCCC3)nc12  81%
7. O=C(CSc1nc2c3c([nH]c2c(=O)n1-c1ccccc1)CCCCC3)NC1CCCCC1  115%

biological target: T1, Toll-like receptor 4 (Mus musculus); test: Agonist activity at mouse TLR4 expressed in HEK293 blue cells assessed as induction of NF-kappaB activation-mediated SEAP production by measuring AUC after 20 to 24 hrs by colorimetric assay relative to N-cyclohexyl-2-(5-methyl-4-oxo-3-phenyl-4,5-dihydro-3H-pyrimido[5,4-b]indol-2-ylthio)acetamide; assay type: cell-based; conditions: not given

In order of rising Activity:
1. Cn1c2ccccc2c2nc(OCC(=O)NC3CCCCC3)n(-c3ccccc3)c(=O)c21  1%
2. O=c1c2[nH]c3ccccc3c2nc(SCCCC2CCCCC2)n1-c1ccccc1  1%
3. Cn1c2ccc(-c3ccc(-c4ccccc4)cc3)cc2c2nc(SCC(=O)NC3CCCCC3)n(-c3ccccc3)c(=O)c21  1%
4. Cn1c2cc(C#N)ccc2c2nc(SCC(=O)NC3CCCCC3)n(-c3ccccc3)c(=O)c21  6%
5. Cn1c2ccc(C#N)cc2c2nc(SCC(=O)NC3CCCCC3)n(-c3ccccc3)c(=O)c21  14%
6. Cc1c(C)n(C)c2c(=O)n(-c3ccccc3)c(SCC(=O)NC3CCCCC3)nc12  22%
7. O=C(CSc1nc2c3c([nH]c2c(=O)n1-c1ccccc1)CCCCC3)NC1CCCCC1  82%

biological target: T2, Toll-like receptor 4 (Homo sapiens, UniProt O00206); test: Agonist activity at human TLR4 expressed in HEK293 blue cells assessed as induction of NF-kappaB activation-mediated SEAP production after 20 to 24 hrs by colorimetric assay; assay type: cell-based; conditions: not given
T2 sequence (O00206 whole entry): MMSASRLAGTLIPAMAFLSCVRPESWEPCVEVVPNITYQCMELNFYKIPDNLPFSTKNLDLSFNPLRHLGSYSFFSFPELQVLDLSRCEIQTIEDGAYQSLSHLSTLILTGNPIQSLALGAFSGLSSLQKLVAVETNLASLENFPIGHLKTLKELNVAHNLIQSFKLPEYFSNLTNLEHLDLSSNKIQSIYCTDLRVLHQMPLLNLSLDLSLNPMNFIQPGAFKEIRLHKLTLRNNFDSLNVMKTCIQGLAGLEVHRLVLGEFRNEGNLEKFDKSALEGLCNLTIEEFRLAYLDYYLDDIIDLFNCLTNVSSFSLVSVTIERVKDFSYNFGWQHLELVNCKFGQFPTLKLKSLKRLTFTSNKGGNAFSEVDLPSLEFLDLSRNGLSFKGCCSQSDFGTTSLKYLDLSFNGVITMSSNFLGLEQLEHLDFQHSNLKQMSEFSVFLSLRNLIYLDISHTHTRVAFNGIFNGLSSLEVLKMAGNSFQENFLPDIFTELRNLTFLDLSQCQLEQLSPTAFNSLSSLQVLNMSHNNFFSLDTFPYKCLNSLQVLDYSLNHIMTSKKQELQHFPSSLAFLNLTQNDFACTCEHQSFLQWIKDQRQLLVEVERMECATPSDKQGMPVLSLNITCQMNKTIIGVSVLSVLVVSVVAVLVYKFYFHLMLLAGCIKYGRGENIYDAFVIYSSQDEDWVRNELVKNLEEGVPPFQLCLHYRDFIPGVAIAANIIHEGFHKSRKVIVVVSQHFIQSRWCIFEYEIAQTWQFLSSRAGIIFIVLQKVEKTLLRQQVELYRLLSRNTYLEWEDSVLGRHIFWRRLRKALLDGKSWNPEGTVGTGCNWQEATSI
In short: (§1)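 HEK-Blue cells expressing human or mouse TLR4, 2.5 × 10⁴/well in DMEM with 10% FBS, pyruvate, glutamine and antibiotics. Graded doses from 20 mM DMSO stocks, final DMSO 0.05%. Supernatants harvested after 20–24 h; SEAP read by colorimetric substrate at 630 nm. EC50 taken as the concentration giving 50% of maximal activation. LPS 100 ng/mL served as positive control.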

Cn1c2ccccc2c2nc(OCC(=O)NC3CCCCC3)n(-c3ccccc3)c(=O)c21 and Cn1c2cc(C#N)ccc2c2nc(SCC(=O)NC3CCCCC3)n(-c3ccccc3)c(=O)c21 cannot be ordered by EC50: greater than 10 µM for the first, greater than 10 µM for the second.

Compared with O=c1c2[nH]c3ccccc3c2nc(SCCCC2CCCCC2)n1-c1ccccc1, O=C(CSc1nc2c3c([nH]c2c(=O)n1-c1ccccc1)CCCCC3)NC1CCCCC1 is lower in EC50: greater than 10 µM for the first, 7.42 µM for the second. The second is the more potent here.

Cn1c2ccc(C#N)cc2c2nc(SCC(=O)NC3CCCCC3)n(-c3ccccc3)c(=O)c21 and Cc1c(C)n(C)c2c(=O)n(-c3ccccc3)c(SCC(=O)NC3CCCCC3)nc12 cannot be ordered by EC50: greater than 10 µM for the first, greater than 10 µM for the second.

Molecule Cn1c2ccc(-c3ccc(-c4ccccc4)cc3)cc2c2nc(SCC(=O)NC3CCCCC3)n(-c3ccccc3)c(=O)c21 has an EC50 greater than 10 µM.

system: not listed separately; test: Cytotoxicity against C57BL/6 mouse primary BMDC assessed as cell viability at 5 uM after 18 hrs by MTT assay relative to control; assay type: cell-based; conditions: primary BMDC (bone marrow-derived dendritic cells), read-out: Activity

In order of rising viability at 18 h, 5 µM:
1. Cn1c2ccc(-c3ccc(-c4ccccc4)cc3)cc2c2nc(SCC(=O)NC3CCCCC3)n(-c3ccccc3)c(=O)c21  23%
2. O=c1c2[nH]c3ccccc3c2nc(SCCCC2CCCCC2)n1-c1ccccc1  57%
3. Cn1c2ccccc2c2nc(OCC(=O)NC3CCCCC3)n(-c3ccccc3)c(=O)c21  58%
4. Cn1c2cc(C#N)ccc2c2nc(SCC(=O)NC3CCCCC3)n(-c3ccccc3)c(=O)c21  65%
5. O=C(CSc1nc2c3c([nH]c2c(=O)n1-c1ccccc1)CCCCC3)NC1CCCCC1  84%
6. Cc1c(C)n(C)c2c(=O)n(-c3ccccc3)c(SCC(=O)NC3CCCCC3)nc12  100%
7. Cn1c2ccc(C#N)cc2c2nc(SCC(=O)NC3CCCCC3)n(-c3ccccc3)c(=O)c21  107%

biological target: T3, Toll-like receptor 4 (Mus musculus, UniProt Q9QUK6); test: Agonist activity at mouse TLR4 expressed in HEK293 blue cells assessed as induction of NF-kappaB activation-mediated SEAP production after 20 to 24 hrs by colorimetric assay; assay type: cell-based; conditions: not given; in short: as §1
T3 sequence (Q9QUK6 whole entry): T1 sequence (whole entry)

Cn1c2ccccc2c2nc(OCC(=O)NC3CCCCC3)n(-c3ccccc3)c(=O)c21 and Cn1c2cc(C#N)ccc2c2nc(SCC(=O)NC3CCCCC3)n(-c3ccccc3)c(=O)c21 cannot be ordered by EC50: greater than 10 µM for the first, greater than 10 µM for the second.

Going from O=c1c2[nH]c3ccccc3c2nc(SCCCC2CCCCC2)n1-c1ccccc1 to O=C(CSc1nc2c3c([nH]c2c(=O)n1-c1ccccc1)CCCCC3)NC1CCCCC1, the EC50 falls from greater than 10 µM to 2.83 µM. The second is the more potent here.

Cn1c2ccc(C#N)cc2c2nc(SCC(=O)NC3CCCCC3)n(-c3ccccc3)c(=O)c21 and Cc1c(C)n(C)c2c(=O)n(-c3ccccc3)c(SCC(=O)NC3CCCCC3)nc12 cannot be ordered by EC50: greater than 10 µM for the first, greater than 10 µM for the second.

Molecule Cn1c2ccc(-c3ccc(-c4ccccc4)cc3)cc2c2nc(SCC(=O)NC3CCCCC3)n(-c3ccccc3)c(=O)c21 has an EC50 greater than 10 µM.

biological target: T2, Toll-like receptor 4; test: Agonist activity at human TLR4 expressed in HEK293 blue cells assessed as induction of NF-kappaB activation-mediated SEAP production by measuring AUC after 20 to 24 hrs by colorimetric assay relative to N-cyclohexyl-2-(5-methyl-4-oxo-3-phenyl-4,5-dihydro-3H-pyrimido[5,4-b]indol-2-ylthio)acetamide; assay type: cell-based; conditions: not given

In order of rising Activity:
1. Cn1c2ccccc2c2nc(OCC(=O)NC3CCCCC3)n(-c3ccccc3)c(=O)c21  9%
2. O=c1c2[nH]c3ccccc3c2nc(SCCCC2CCCCC2)n1-c1ccccc1  9%
3. Cn1c2ccc(C#N)cc2c2nc(SCC(=O)NC3CCCCC3)n(-c3ccccc3)c(=O)c21  12%
4. Cc1c(C)n(C)c2c(=O)n(-c3ccccc3)c(SCC(=O)NC3CCCCC3)nc12  12%
5. Cn1c2cc(C#N)ccc2c2nc(SCC(=O)NC3CCCCC3)n(-c3ccccc3)c(=O)c21  20%
6. Cn1c2ccc(-c3ccc(-c4ccccc4)cc3)cc2c2nc(SCC(=O)NC3CCCCC3)n(-c3ccccc3)c(=O)c21  31%
7. O=C(CSc1nc2c3c([nH]c2c(=O)n1-c1ccccc1)CCCCC3)NC1CCCCC1  137%

Source: ChEMBL document CHEMBL4028879, “Structure-Activity Relationship Studies of Pyrimido[5,4-b]indoles as Selective Toll-Like Receptor 4 Ligands” (J Med Chem, 2017)
